Experimental data: ChEMBL document CHEMBL4825671, “Design, synthesis and biological evaluation of novel FXIa inhibitors with 2-phenyl-1H-imidazole-5-carboxamide moiety as P1 fragment” (Eur J Med Chem, 2021)

Key:
Coagulation factor XI [1] = target: T1, Coagulation factor XI (Homo sapiens, UniProt P03951); test: Binding affinity to coagulation factor 11a (unknown origin) assessed as inhibition constant using (p-Glu-Pro-Arg-pNa,HCl) as substrate preincubated for 5 mins followed by substrate addition and measured after 10 mins
Coagulation factor XI [2] = target: T1, Coagulation factor XI; test: Inhibition of coagulation factor 11a (unknown origin) at 500 uM using (p-Glu-Pro-Arg-pNa,HCl) as substrate preincubated for 5 mins followed by substrate addition and measured after 10 mins relative to control; conditions: time 15.0 min
Coagulation factor XI [3] = target: T1, Coagulation factor XI; test: Inhibition of coagulation factor 11a (unknown origin) at 100 uM using (p-Glu-Pro-Arg-pNa,HCl) as substrate preincubated for 5 mins followed by substrate addition and measured after 10 mins relative to control; conditions: time 15.0 min
Oryctolagus cuniculus = test: Antithrombotic activity in New Zealand White rabbit model of AV-shunt induced thrombosis assessed as reduction in thrombosis weight by measuring inhibition of thrombosis formation at 0.5 mg/kg, administered as iv bolus dose and subsequently followed by 0.8 mg/kg/hr as iv infusion relative to control; type: functional
In short: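 Male New Zealand White rabbits under urethane anesthesia (1.25 g/kg). A control-period AV shunt gave the baseline thrombus wet weight, found by subtraction. The compound in saline vehicle was then given as an IV bolus followed by continuous IV infusion via the jugular vein. A new AV shunt ran for 40 min. Result is % inhibition of thrombus formation, treatment versus control period. Three rabbits per group.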

T1 sequence (P03951 19-387 limits assumed): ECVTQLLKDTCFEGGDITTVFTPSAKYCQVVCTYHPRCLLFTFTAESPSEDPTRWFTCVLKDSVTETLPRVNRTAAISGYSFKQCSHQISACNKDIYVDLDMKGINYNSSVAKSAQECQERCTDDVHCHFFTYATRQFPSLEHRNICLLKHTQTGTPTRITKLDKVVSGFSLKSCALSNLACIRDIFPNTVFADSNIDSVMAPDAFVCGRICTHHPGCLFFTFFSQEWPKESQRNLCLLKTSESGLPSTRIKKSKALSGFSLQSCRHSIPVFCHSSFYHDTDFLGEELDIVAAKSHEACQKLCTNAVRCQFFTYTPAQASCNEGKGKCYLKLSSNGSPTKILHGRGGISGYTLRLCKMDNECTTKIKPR
T1 sequence (P03951 388-625 limits assumed): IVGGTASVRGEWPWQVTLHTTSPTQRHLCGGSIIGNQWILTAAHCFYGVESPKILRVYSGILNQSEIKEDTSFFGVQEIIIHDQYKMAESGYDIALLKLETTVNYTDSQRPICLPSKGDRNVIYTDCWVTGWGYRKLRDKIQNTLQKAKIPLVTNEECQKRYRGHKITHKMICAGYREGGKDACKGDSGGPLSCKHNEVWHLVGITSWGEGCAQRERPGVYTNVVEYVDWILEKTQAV

Row | SMILES | Ki (Coagulation factor XI [1]) [µM] | also measured
1 | Cc1nc(-c2cccc(Cl)c2F)n(O)c1C(=O)N[C@@H](Cc1ccc(NC(=O)C(C)C)cc1)C(=O)Nc1ccc2[nH]c(C(=O)O)cc2c1 | 0.156 | –
2 | Cc1nc(-c2cccc(Cl)c2F)n(O)c1C(=O)N[C@@H](Cc1ccc(F)cc1)C(=O)Nc1ccc2[nH]c(C(=O)O)cc2c1 | 0.486 | –
3 | CC(=O)Nc1ccc(C[C@H](NC(=O)c2c(C)nc(-c3cccc(Cl)c3F)n2O)C(=O)Nc2ccc3[nH]c(C(=O)O)cc3c2)cc1 | 0.392 | –
4 | Cc1nc(-c2cccc(Cl)c2F)n(O)c1C(=O)N[C@@H](Cc1ccccc1)C(=O)Nc1ccc(C(=O)O)cc1 | 11.8 | –
5 | Cc1nc(-c2cccc(C#N)c2)n(O)c1C(=O)O | 120 | –
6 | Cc1nc(-c2cccc(Cl)c2F)n(C)c1C(=O)N[C@@H](Cc1ccccc1)C(=O)Nc1ccc(C(=O)O)cc1 | 22.4 | –
7 | Cc1nc(-c2cccc(C#N)c2)n(O)c1C(=O)N[C@@H](Cc1ccccc1)C(=O)Nc1ccc(C(=O)O)cc1 | 23.9 | –
8 | Cc1nc(-c2cccc(Cl)c2F)n(O)c1C(=O)N[C@@H](Cc1ccc(NC(=O)C2CCCCC2)cc1)C(=O)Nc1ccc2[nH]c(C(=O)O)cc2c1 | 0.0563 | –
9 | Cc1nc(-c2ccc(C#N)cc2)n(O)c1C(=O)N[C@@H](Cc1ccccc1)C(=O)Nc1ccc(C(=O)O)cc1 | > 100 | inhibition (Coagulation factor XI [3]): 0%
10 | Cc1nc(-c2cccc(Cl)c2F)n(O)c1C(=O)N[C@@H](Cc1ccc(NC(=O)c2ccccc2)cc1)C(=O)Nc1ccc2[nH]c(C(=O)O)cc2c1 | 0.366 | –
11 | NC[C@H]1CC[C@H](C(=O)N[C@@H](Cc2ccccc2)c2nc(-c3ccc4c(N)n[nH]c4c3)c(Cl)[nH]2)CC1 | 0.0015 | inhibition (INH) (Oryctolagus cuniculus): 59.26%

The next lines start with results.

Row | Ki (Coagulation factor XI [1]) [µM] | SMILES | also measured
12 | 6.86 | Cc1nc(-c2cccc(Cl)c2F)n(O)c1C(=O)N[C@@H](Cc1ccccc1)C(=O)Nc1ccc(CC(=O)O)cc1 | –
13 | 0.031 | CC#CC(=O)Nc1ccc(C[C@H](NC(=O)c2c(C)nc(-c3cccc(Cl)c3F)n2O)C(=O)Nc2ccc3[nH]c(C(=O)O)cc3c2)cc1 | –
14 | 26.4 | Cc1nc(-c2cccc(Cl)c2F)[nH]c1C(=O)N[C@@H](Cc1ccccc1)C(=O)Nc1ccc(C(=O)O)cc1 | –
15 | > 500 | Cc1nc(-c2ccc(OCC(C)C)c(C#N)c2)n(O)c1C(=O)O | inhibition (Coagulation factor XI [2]): 29.8%
16 | 7.32 | Cc1nc(-c2cccc(Cl)c2F)n(O)c1C(=O)N[C@@H](Cc1ccc([N+](=O)[O-])cc1)C(=O)Nc1ccc2[nH]c(C(=O)O)cc2c1 | –
17 | 18.9 | Cc1nc(-c2ccccc2C#N)n(O)c1C(=O)N[C@@H](Cc1ccccc1)C(=O)Nc1ccc(C(=O)O)cc1 | inhibition (Coagulation factor XI [3]): 16.4%
18 | > 100 | Cc1nc(-c2ccccc2)n(O)c1C(=O)N[C@@H](Cc1ccccc1)C(=O)Nc1ccc(C(=O)O)cc1 | –
